ChEMBL document CHEMBL1949496, “Synthesis of [¹⁸F]-labeled (2-(2-fluoroethoxy)ethyl)triphenylphosphonium cation as a potential agent for myocardial imaging using positron emission tomography” (Bioorg Med Chem Lett, 2012)

Legend:
Liver [1] = experiment: Biodistribution in BALB/c mouse liver at 7.4 MBq, iv after 10 mins by gamma counting; format: ADME, organism-based; conditions: in vivo
How it was run: (§1)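 Tracer given intravenously to BALB/c mice; animals sampled at 10, 30, 60 and 120 min after injection. Organ radioactivity expressed as percentage of injected dose per gram of tissue (% ID/g), n = 12.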

Stomach = experiment: Biodistribution in BALB/c mouse stomach at 7.4 MBq, iv after 10 mins by gamma counting; format: ADME, organism-based; conditions: in vivo; how it was run: as §1
Lung [2] = experiment: Biodistribution in BALB/c mouse lung at 7.4 MBq, iv after 30 mins by gamma counting; format: ADME, organism-based; conditions: in vivo, 0.5 h; how it was run: as §1
Kidney [3] = experiment: Biodistribution in BALB/c mouse kidney at 7.4 MBq, iv after 120 mins by gamma counting; format: ADME, organism-based; conditions: in vivo, 2 h; how it was run: as §1
Lung [4] = experiment: Biodistribution in BALB/c mouse lung at 7.4 MBq, iv after 10 mins by gamma counting; format: ADME, organism-based; conditions: in vivo; how it was run: as §1
Lung [5] = experiment: Biodistribution in BALB/c mouse lung at 7.4 MBq, iv after 120 mins by gamma counting; format: ADME, organism-based; conditions: in vivo, 2 h; how it was run: as §1
Kidney [6] = experiment: Biodistribution in BALB/c mouse kidney at 7.4 MBq, iv after 60 mins by gamma counting; format: ADME, organism-based; conditions: in vivo, 1 h; how it was run: as §1
Heart [7] = experiment: Biodistribution in BALB/c mouse heart at 7.4 MBq, iv after 60 mins by gamma counting; format: ADME, organism-based; conditions: in vivo, 1 h; how it was run: as §1
[8] = Metabolic stability in human serum assessed as compound remaining at 0.37 MBq after 4 hrs by TLC analysis; format: ADME, cell-free; conditions: read-out: Stability
How it was run: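 Analysed on ITLC-sg strips developed in methylene chloride:methanol (9:2 v/v), and the strips were scanned on an automatic TLC scanner.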

Liver [9] = experiment: Biodistribution in BALB/c mouse liver at 7.4 MBq, iv after 60 mins by gamma counting; format: ADME, organism-based; conditions: in vivo, 1 h; how it was run: as §1
Spleen [10] = experiment: Biodistribution in BALB/c mouse spleen at 7.4 MBq, iv after 120 mins by gamma counting; format: ADME, organism-based; conditions: in vivo, 2 h; how it was run: as §1
Bone [11] = experiment: Biodistribution in BALB/c mouse bone at 7.4 MBq, iv after 120 mins by gamma counting; format: ADME, organism-based, Bone element; conditions: in vivo, 2 h; how it was run: as §1
Bone [12] = experiment: Biodistribution in BALB/c mouse bone at 7.4 MBq, iv after 60 mins by gamma counting; format: ADME, organism-based, Bone element; conditions: in vivo, 1 h; how it was run: as §1
Blood = experiment: Biodistribution in BALB/c mouse blood at 7.4 MBq, iv after 60 mins by gamma counting; format: ADME, organism-based; conditions: in vivo, 1 h; how it was run: as §1
Heart [13] = experiment: Biodistribution in BALB/c mouse heart at 7.4 MBq, iv after 10 mins by gamma counting; format: ADME, organism-based; conditions: in vivo; how it was run: as §1
Nucleic Acid [14] = experiment: Ratio of drug level in BALB/c mouse heart to lung at 7.4 MBq, iv after 60 mins by gamma counter; format: ADME, organism-based; conditions: in vivo, 1 h
How it was run: (§2)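 Normal BALB/c mice were given the 18F tracer by i.v. injection. Tissues were sampled at 10, 30, 60 and 120 min. Activity is expressed as % injected dose per gram of tissue (n = 12), and organ ratios were taken from these values.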

Kidney [15] = experiment: Biodistribution in BALB/c mouse kidney at 7.4 MBq, iv after 10 mins by gamma counting; format: ADME, organism-based; conditions: in vivo; how it was run: as §1
Nucleic Acid [16] = experiment: Ratio of drug level in BALB/c mouse heart to blood at 7.4 MBq, iv after 10 mins by gamma counter; format: ADME, organism-based; conditions: other tissue; how it was run: as §2
Muscle tissue = experiment: Biodistribution in BALB/c mouse normal muscle at 7.4 MBq, iv after 60 mins by gamma counting; format: ADME, organism-based; conditions: in vivo, 1 h; how it was run: as §1
H9c2 = experiment: Cellular uptake in rat H9c2 cells after 0.5 to 2 hrs by gamma counting in presence of CCCP; format: ADME, cell-based
How it was run: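 H9c2 cells incubated with radiotracer at 37 °C for 0.5, 1 or 2 h in the presence of 0.5 µM protonophore CCCP, which abolishes mitochondrial membrane potential. Uptake expressed as percentage of applied radioactivity; means ± SD of three measurements.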

Heart [17] = experiment: Drug uptake in Sprague-Dawley rat heart at 37 MBq, iv after 1 hr by micro PET analysis; format: ADME, organism-based; conditions: in vivo
How it was run: (§3)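 Rats received the tracer intravenously and were imaged by micro-PET in coronal view at 0.5 h and 1.0 h after injection.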

Intestine [18] = experiment: Biodistribution in BALB/c mouse intestine at 7.4 MBq, iv after 30 mins by gamma counting; format: ADME, organism-based; conditions: in vivo, 0.5 h; how it was run: as §1
Kidney [19] = experiment: Biodistribution in BALB/c mouse kidney at 7.4 MBq, iv after 30 mins by gamma counting; format: ADME, organism-based; conditions: in vivo, 0.5 h; how it was run: as §1
Nucleic Acid [20] = experiment: Ratio of drug level in BALB/c mouse heart to blood at 7.4 MBq, iv after 120 mins by gamma counter; format: ADME, organism-based; conditions: other tissue, 2 h; how it was run: as §2
Liver [21] = experiment: Biodistribution in BALB/c mouse liver at 7.4 MBq, iv after 120 mins by gamma counting; format: ADME, organism-based; conditions: in vivo, 2 h; how it was run: as §1
Bone [22] = experiment: Biodistribution in BALB/c mouse bone at 7.4 MBq, iv after 10 mins by gamma counting; format: ADME, organism-based, Bone element; conditions: in vivo; how it was run: as §1
Intestine [23] = experiment: Biodistribution in BALB/c mouse intestine at 7.4 MBq, iv after 120 mins by gamma counting; format: ADME, organism-based; conditions: in vivo, 2 h; how it was run: as §1
Heart [24] = experiment: Drug uptake in Sprague-Dawley rat heart at 37 MBq, iv after 0.5 hrs by micro PET analysis; format: ADME, organism-based; conditions: in vivo; how it was run: as §3
Spleen [25] = experiment: Biodistribution in BALB/c mouse spleen at 7.4 MBq, iv after 30 mins by gamma counting; format: ADME, organism-based; conditions: in vivo, 0.5 h; how it was run: as §1
Pancreas = experiment: Biodistribution in BALB/c mouse pancreas at 7.4 MBq, iv after 120 mins by gamma counting; format: ADME, organism-based; conditions: in vivo, 2 h; how it was run: as §1
Spleen [26] = experiment: Biodistribution in BALB/c mouse spleen at 7.4 MBq, iv after 60 mins by gamma counting; format: ADME, organism-based; conditions: in vivo, 1 h; how it was run: as §1
Bone [27] = experiment: Biodistribution in BALB/c mouse bone at 7.4 MBq, iv after 30 mins by gamma counting; format: ADME, organism-based, Bone element; conditions: in vivo, 0.5 h; how it was run: as §1

Drug uptake (Liver [1]): 3.57 % ID/g
Drug uptake (Stomach): 3.75 % ID/g
Drug uptake (Lung [2]): 5.18 % ID/g
Drug uptake (Kidney [3]): 9.28 % ID/g
Drug uptake (Lung [4]): 7.69 % ID/g
Drug uptake (Lung [5]): 5.55 % ID/g
Drug uptake (Kidney [6]): 16.86 % ID/g
Drug uptake (Heart [7]): 19.96 % ID/g
remaining at 4 h, 0.37 MBq [8]: > 95%
Drug uptake (Liver [9]): 2.03 % ID/g
Drug uptake (Spleen [10]): 1.23 % ID/g
Drug uptake (Bone [11]): 2.28 % ID/g
Drug uptake (Bone [12]): 2.44 % ID/g
Drug uptake (Blood): 0.23 % ID/g
Drug uptake (Heart [13]): 35.23 % ID/g
Ratio (Nucleic Acid [14]): 5.05
Drug uptake (Kidney [15]): 36.05 % ID/g
Ratio (Nucleic Acid [16]): > 55
Drug uptake (Muscle tissue): 4.42 % ID/g
Drug uptake (H9c2): Not Active
Drug uptake (Heart [17]): Active
Drug uptake (Intestine [18]): 8.52 % ID/g
Drug uptake (Kidney [19]): 23.67 % ID/g
Ratio (Nucleic Acid [20]): > 102
Drug uptake (Liver [21]): 1.33 % ID/g
Drug uptake (Bone [22]): 3.37 % ID/g
Drug uptake (Intestine [23]): 2.66 % ID/g
Drug uptake (Heart [24]): Active
Drug uptake (Spleen [25]): 2.81 % ID/g
Drug uptake (Pancreas): 5.44 % ID/g
Drug uptake (Spleen [26]): 1.95 % ID/g
Drug uptake (Bone [27]): 2.35 % ID/g
SMILES: [18F]CCOCC[P+](c1ccccc1)(c1ccccc1)c1ccccc1
